Measured values from ChEMBL document CHEMBL3272161, “Synthesis of prostaglandin synthetase substrate analogues. 2. (8Z,11Z,14Z)-15-Methyl-8,11,14-eicosatrienoic acid” (J Med Chem, 1977).
Active and inactive are the calls of the source. No cut-off for these calls is given here.

Columns and labels:
Ovis aries [1] = organism: Ovis aries; test: Activity at cyclooxygenase in sheep seminal vesicles assessed as oxygen consumption in presence of hematin
In short: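 Cyclooxygenase purified from seminal vesicles was supplemented with 0.5 uM hematin. Fatty acid came from a 9 mM heptane stock, dried under N2 just before use and resuspended in 0.1 M Tris-Cl pH 8.5 with 0.67 mM phenol. O2 uptake was read by oxygen electrode in 3-mL chambers. Arachidonic acid was run alongside as control substrate.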

Platelet = test: Antiplatelet activity against human platelet rich plasma assessed as inhibition of ADP-induced platelet aggregation up to 5 mM incubated for 2 mins prior to ADP-challenge; type: functional
In short: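 PRP came from citrated venous blood of aspirin-free human volunteers (200g, 20 min, RT), at 4-6 x 10^8 platelets/mL, with PPP as blank. Compound sodium salts, 50 mM in 0.1 M Na2CO3, were added as 0.01-0.05 mL to 0.5 mL of stirred PRP at 37 °C, 2 min before ADP. Aggregation was induced by 0.01 mL of 1 mM ADP and followed 2-3 min by aggregometer.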

Homo sapiens = organism: Homo sapiens; test: Activity at prostaglandin synthetase in ADP-induced human platelet rich plasma assessed as malondialdehyde formation up to 5 mM by spectrophotometric analysis
In short: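 After ADP aggregation, PRP (compound salts added 2 min pre-ADP) was held a further 27 min at 37 °C unstirred. Samples were quenched in 20% trichloroacetic acid/0.6 M HCl and centrifuged. Supernatant was heated 15 min in boiling water with 0.12 M thiobarbiturate (Tris, pH 7.0), then read at A533. MDA = PRP minus PPP signal; recovery was 75-80%.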

[2] = Competitive inhibition of cyclooxygenase-mediated cyclooxygenation of arachidonic acid in sheep seminal vesicles by Dixon plot analysis; set-up: species or system Ovis aries
In short: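 Seminal vesicle cyclooxygenase was used with 0.5 uM hematin in 0.1 M Tris-Cl pH 8.5 containing 0.67 mM phenol. Activity was followed as O2 consumption by oxygen electrode in 3-mL chambers, with arachidonic acid as substrate. Ki was derived by Dixon graphical method from eight assays.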

Ovis aries [3] = organism: Ovis aries; test: Irreversible inactivation of cyclooxygenase-mediated cyclooxygenation of arachidonic acid in sheep seminal vesicles up to 12 mins
In short: (§1)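 Cyclooxygenase O2-electrode assay was run with 0.5 uM hematin in Tris-Cl pH 8.5 with 0.67 mM phenol. Inhibitor was preincubated with enzyme for progressively longer periods, up to 12 min. Degree of inhibition was compared across preincubation times to test for irreversible inactivation.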

Ovis aries [4] = organism: Ovis aries; test: Reversible inhibition of cyclooxygenase in sheep seminal vesicles; in short: as §1
[5] = target: seed linoleate 13S-lipoxygenase-1 (Glycine max) (UniProt P08170); test: Activity at soybean lipoxygenase assessed as oxygen consumption

Activity (Homo sapiens) | Ki [2] | Activity (Ovis aries [3]) | inhibition (Ovis aries [4]) | Activity [5] | Compound | Activity (Ovis aries [1]) | inhibition (Platelet)
– | – | – | – | – | CCCCC/C=C\C/C=C\C/C=C\C/C=C\CCCC(=O)O | Active | –
Active | – | – | – | – | CCCCC/C=C\C/C=C\C/C=C\CCCCCCC(=O)O | – | Active
inactive | 2 µM | inactive | Active | Active | CCCCC/C(C)=C\C/C=C\C/C=C\CCCCCCC(=O)O | inactive | Active
